Assay results: ChEMBL document CHEMBL1148785, “Second generation tetrahydroquinoline-based protein farnesyltransferase inhibitors as antimalarials” (J Med Chem, 2007)

What was measured:
[1] = Inhibition of Plasmodium falciparum protein farnesyltransferase by scintillation proximity assay
Plasmodium falciparum [2] = assay: Antimalarial activity against Plasmodium falciparum 3D7; type: functional; settings: read-out: ED50 (the source's name)
How it was run: (§1)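 Asynchronous culture in type A+ erythrocytes at 0.5% parasitemia and 0.5% hematocrit, grown in RPMI-1640 with 20% heat-inactivated human A+ plasma. Compound was serially diluted from a top final 5 µM, with DMSO vehicle as 100% growth. Plates ran 48 h at 37 °C under 5% CO2/5% O2/90% N2, then [3H]-hypoxanthine (0.3 µCi) for 24 h. Filter-harvested counts were corrected for the uninfected-RBC background. ED50 by linear regression; duplicates averaged.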

Plasmodium falciparum [3] = assay: Antimalarial activity against Plasmodium falciparum K1; type: functional; settings: read-out: ED50 (the source's name); how it was run: as §1
Plasmodium falciparum [4] = assay: Inhibition of Plasmodium falciparum protein farnesyltransferase at 50 nM by scintillation proximity assay
Plasmodium falciparum [5] = assay: Inhibition of Plasmodium falciparum protein farnesyltransferase at 5 nM by scintillation proximity assay
Plasmodium falciparum [6] = assay: Inhibition of Plasmodium falciparum protein farnesyltransferase at 0.5 nM by scintillation proximity assay

Row | SMILES | IC50 [1] [nM] | EC50 (Plasmodium falciparum [2]; Plasmodium falciparum, 3D7) [nM] | EC50 (Plasmodium falciparum [3]; Plasmodium falciparum, K1) [nM] | EC50 (Plasmodium falciparum [2]) [nM] | EC50 (Plasmodium falciparum [3]) [nM] | inhibition (Plasmodium falciparum [4]) [%] | inhibition (Plasmodium falciparum [5]) [%] | inhibition (Plasmodium falciparum [6]) [%]
1 | Cn1cnc(C(=O)N(CC(=O)OC(C)(C)C)C2Cc3cc(C#N)ccc3N(Cc3cncn3C)C2)c1 (configuration not stated) | > 50 | > 5000 | > 5000 | – | – | – | – | –
2 | COC(=O)N1CCC(CN(C2Cc3cc(C#N)ccc3N(Cc3cncn3C)C2)S(=O)(=O)c2ccccn2)CC1 (configuration not stated) [listing 1 of 2 here] | 0.58 | – | – | 16 | 15 | – | – | –
3 | COC(=O)N1CCC(CN(C2Cc3cc(C#N)ccc3N(Cc3cncn3C)C2)S(=O)(=O)c2ccccn2)CC1 (configuration not stated) [listing 2 of 2 here] | 0.29 | – | – | 11 | 13 | – | – | –
4 | Cn1cnc(S(=O)(=O)N(CCCCC(=O)NCCN)C2Cc3cc(C#N)ccc3N(Cc3cncn3C)C2)c1 (configuration not stated) | 0.9 | 250 | 130 | – | – | – | – | –
5 | CC(C)NC(=O)c1ccc2c(c1)CC(N(CC(=O)NC(C)(C)C)S(=O)(=O)c1cn(C)cn1)CN2Cc1cncn1C (configuration not stated) | – | 4000 | 2600 | – | – | 46 | 7 | 14
6 | Cn1cncc1CN1CC(N(Cc2ccccc2C(F)(F)F)S(=O)(=O)c2ccccn2)Cc2cc(C#N)ccc21 (configuration not stated) | – | 650 | 3000 | – | – | 91 | 38 | 0
7 | Cn1cnc(S(=O)(=O)N(Cc2ncoc2-c2ccccc2)C2Cc3cc(C#N)ccc3N(Cc3cncn3C)C2)c1 (configuration not stated) | – | 490 | 890 | – | – | 92 | 20 | 0
8 | Cc1noc(C)c1CN(C1Cc2cc(C#N)ccc2N(Cc2cncn2C)C1)S(=O)(=O)c1ccccn1 (configuration not stated) | – | 144 | 965 | – | – | 96 | 93 | 17
9 | Cn1cncc1CN1CC(N(CCOc2cccc3c2OCCO3)S(=O)(=O)c2ccccn2)Cc2cc(C#N)ccc21 (configuration not stated) | – | 810 | 1450 | – | – | 88 | 41 | 10
10 | Cn1cncc1CN1CC(N(Cc2cccc3cccnc23)S(=O)(=O)c2ccccn2)Cc2cc(C#N)ccc21 (configuration not stated) | – | 1740 | 1320 | – | – | 88 | 46 | 17
11 | Cn1cnc(S(=O)(=O)N(CCCN)C2Cc3cc(C#N)ccc3N(Cc3cncn3C)C2)c1 (configuration not stated) | – | > 5000 | 4600 | – | – | 60 | 5 | 5
12 | COC(=O)NCCCN(C1Cc2cc(C#N)ccc2N(Cc2cncn2C)C1)S(=O)(=O)c1cn(C)cn1 (configuration not stated) | – | 19 | 17 | – | – | 100 | 96 | 61
13 | Cc1c(S(=O)(=O)N(Cc2ccc(S(C)(=O)=O)cc2)C2Cc3cc(C#N)ccc3N(Cc3cncn3C)C2)ncn1C (configuration not stated) | – | 320 | 450 | – | – | 92 | 70 | 23
14 | Cn1cncc1CN1CC(N(CC2CCN(C(=O)N3CCCC3)CC2)S(=O)(=O)c2ccccn2)Cc2cc(C#N)ccc21 (configuration not stated) | – | 35 | 65 | – | – | 99 | 31 | 91
15 | CCN(CCCCN(C1Cc2cc(C#N)ccc2N(Cc2cncn2C)C1)S(=O)(=O)c1ccccn1)C(=O)OC (configuration not stated) | – | 250 | 600 | – | – | 89 | 69 | 26
16 | Cn1cncc1CN1CC(N(Cc2ocnc2-c2ccccc2)S(=O)(=O)c2ccccn2)Cc2cc(C#N)ccc21 (configuration not stated) | – | 51 | 210 | – | – | 98 | 82 | 19
17 | CCS(=O)(=O)N1CCC(CN(C2Cc3cc(C#N)ccc3N(Cc3cncn3C)C2)S(=O)(=O)c2ccccn2)CC1 (configuration not stated) | – | 75 | 55 | – | – | 98 | 56 | 94

Row | SMILES | IC50 [1] [nM] | EC50 (Plasmodium falciparum [2]; Plasmodium falciparum, 3D7) [nM] | EC50 (Plasmodium falciparum [3]; Plasmodium falciparum, K1) [nM] | EC50 (Plasmodium falciparum [2]) [nM] | EC50 (Plasmodium falciparum [3]) [nM] | inhibition (Plasmodium falciparum [4]) [%] | inhibition (Plasmodium falciparum [5]) [%] | inhibition (Plasmodium falciparum [6]) [%]
18 | Cn1cncc1CN1CC(N(CCc2ccccc2F)S(=O)(=O)c2ccccn2)Cc2cc(C#N)ccc21 (configuration not stated) | – | 120 | 600 | – | – | 98 | 81 | 22
19 | COC(=O)N1CCC(CN(C2Cc3cc(C#N)ccc3N(C(C)c3cnc[nH]3)C2)S(=O)(=O)c2ccccn2)CC1 (configuration not stated) | – | 650 | 650 | – | – | 96 | 79 | 12
20 | CC(=O)Nc1ccc(S(=O)(=O)N(Cc2ccccc2F)C2Cc3cc(C#N)ccc3N(Cc3cncn3C)C2)cc1 (configuration not stated) | – | 150 | 150 | – | – | 25 | 4 | 4
21 | Cn1cncc1CN1CC(N(Cc2ccccc2F)S(=O)(=O)c2ccccc2)Cc2cc(C#N)ccc21 (configuration not stated) | – | 730 | 750 | – | – | 86 | 44 | 10
22 | Cn1cc(S(=O)(=O)N(Cc2ccc(S(C)(=O)=O)cc2)C2Cc3cc(C#N)ccc3N(Cc3cncn3C)C2)cn1 (configuration not stated) | – | 75 | 60 | – | – | 97 | 88 | 36
23 | Cn1cnc(S(=O)(=O)N(Cc2cccnc2)C2Cc3cc(C#N)ccc3N(Cc3cncn3C)C2)c1 (configuration not stated) | – | 70 | 210 | – | – | 99 | 89 | 17
24 | CCS(=O)(=O)N(Cc1ccccc1F)C1Cc2cc(C#N)ccc2N(Cc2cncn2C)C1 (configuration not stated) | – | 820 | 2100 | – | – | 61 | 11 | 0
25 | Cn1cnc(S(=O)(=O)N(CC(=O)NC(C)(C)C)C2Cc3cc(C(=O)O)ccc3N(Cc3cncn3C)C2)c1 (configuration not stated) | – | 3500 | 1420 | – | – | 80 | 29 | 0
26 | COC(=O)N(C)CCCN(C1Cc2cc(C#N)ccc2N(Cc2cncn2C)C1)S(=O)(=O)c1ccccn1 (configuration not stated) | – | 18 | 45 | – | – | 95 | 68 | 6
27 | COC(=O)N1CCC(CN(C2Cc3cc(C#N)ccc3N(Cc3cncn3C)C2)S(=O)(=O)C2CC2)CC1 (configuration not stated) | – | > 5000 | 3950 | – | – | 37 | 3 | 0
28 | Cn1cncc1CN1CC(N(CC2CCN(C(=O)c3ccco3)CC2)S(=O)(=O)c2ccccn2)Cc2cc(C#N)ccc21 (configuration not stated) | – | 80 | 93 | – | – | 92 | 51 | 92
29 | CN(C)CCCN(C1Cc2cc(C#N)ccc2N(Cc2cncn2C)C1)S(=O)(=O)c1cn(C)cn1 (configuration not stated) | – | 2600 | > 5000 | – | – | 34 | 9 | 0
30 | Cn1cnc(CN2CC(N(Cc3ccc(S(C)(=O)=O)cc3)S(=O)(=O)c3cn(C)cn3)Cc3cc(-c4ccccc4)ccc32)c1 (configuration not stated) | – | 270 | 450 | – | – | 98 | 84 | 32
31 | CC(C)NC(=O)N1CCC(CN(C2Cc3cc(C#N)ccc3N(Cc3cncn3C)C2)S(=O)(=O)c2ccccn2)CC1 (configuration not stated) | – | 65 | 45 | – | – | 100 | 38 | 93
32 | Cn1cncc1CN1CC(N(CC2CCN(C(=O)CNC(=O)OC(C)(C)C)CC2)S(=O)(=O)c2ccccn2)Cc2cc(C#N)ccc21 (configuration not stated) | – | 750 | 690 | – | – | 88 | 15 | 37
33 | COC(=O)NCCCN(C1Cc2cc(C#N)ccc2N(Cc2cncn2C)C1)S(=O)(=O)c1ccccn1 (configuration not stated) | – | 100 | 100 | – | – | 96 | 77 | 28
